# Source: PMC9773939 (ACS Omega, 2022)
# Read-outs that look alike come from different tables or passages of the source.
# How the values were obtained:
# T. cruzi epimastigotes = test: Nitrite concentration by Griess test, T. cruzi epimastigote culture; assay type: cell-based; settings: 5 days, 25, 50 and 100 μM
# How it was run: (§1)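 L. infantum promastigote or T. cruzi epimastigote cultures (5 × 10^6 parasites/well) were incubated 5 days with test compound at 25, 50 and 100 μM, with untreated wells as controls. Supernatants were mixed with 1% sulfanilamide in 50% acetic acid, then after 15 min with 1% N-naphthylethylenediamine in 50% acetic acid, and read at 540 nm. Nitrite (μM) was taken from a sodium nitrite standard curve (detection limit 1.56 μM). Run in triplicate.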
# [1] = tested on: L. infantum promastigotes; test: Nitrite concentration by Griess test, L. infantum promastigote culture; assay type: cell-based; settings: 5 days, 25, 50 and 100 μM
# How it was run: as §1
# [2] = tested on: promastigotes of L. braziliensis; test: In vitro growth inhibition of L. braziliensis promastigotes; assay type: cell-based, Leishmania (V) braziliensis (MHOM/BR/75/M2903); settings: for IC50: read-out: promastigote, IC50 L. braziliensis; for inhibition at 25 µM: read-out: promastigote, PGI (percentage growth inhibition) L. braziliensis
# [3] = tested on: epimastigotes of T. cruzi; test: In vitro anti-T. cruzi evaluation on epimastigotes; assay type: cell-based, T. cruzi (CL Brener clone); settings: for S.I.T.cruzi (selectivity index), column epimastigote, IC50 (μM) T. cruzi (S.I.T.cruzi): CC50 (J774.1A) / IC50 of epimastigotes (T. cruzi); for IC50 / inhibition at 25 µM: Trypanosoma cruzi; for IC50: 120 h, read-out: epimastigote, IC50 T. cruzi; for inhibition at 25 µM: read-out: epimastigote, PGI (percentage growth inhibition) T. cruzi, determined at 25 μM
# How it was run: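 Turbidity (A595) was read at day 0 and day 5. PGI was calculated relative to untreated controls, with single-point PGI at 25 μM. IC50 is the concentration […]. At least three experiments.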
# peritoneal macrophages = test: Cytotoxicity on primary peritoneal macrophages; assay type: cell-based, mouse; settings: read-out: peritoneal macrophage, CC50; 48 h, MTT
# How it was run: (§2)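 Peritoneal or J774.1A macrophages were grown in DMEM with 10% heat-inactivated FBS, L-glutamine and penicillin/streptomycin. Cells were seeded at 5 × 10^4 cells/well for 24 h at 37 °C, 5% CO2, then given test compound at 10–100 μM (from 25,000 μM DMSO stock) for 48 h. MTT (0.4 mg/mL, 4 h, 37 °C) was dissolved in DMSO and read at 570 nm. Cytotoxicity was expressed relative to negative controls. At least three experiments.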
# [4] = tested on: promastigotes of L. infantum; test: In vitro growth inhibition of L. infantum promastigotes; assay type: cell-based, Leishmania infantum (MHOM MA67I7MAP263); settings: for IC50 / inhibition at 25 µM: Leishmania infantum; for IC50 / promastigote, IC50 L. infantum: 72 h; for IC50: read-out: promastigote, IC50 L. infantum; for inhibition at 25 µM: read-out: promastigote, PGI (percentage growth inhibition) L. infantum; for promastigote, IC50 L. infantum: promastigotes, MTT
# How it was run: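 L. infantum MHOM MA67I7MAP263 promastigotes at 2 × 10^6 parasites/mL were exposed to 0.5–25 μM test compound for 72 h at 25 °C. Dilutions came from a 3000 μM DMSO stock, with final DMSO ≤1%. MTT (0.4 mg/mL) was added for 4 h at 37 °C, formazan was dissolved in DMSO and read at 570 nm. Inhibition was calculated against untreated controls. At least three experiments, mean ± SD.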
# J774.1A macrophages = test: Cytotoxicity on J774.1A macrophages; assay type: cell-based; settings: read-out: J774.1A macrophage, CC50; 48 h, MTT
# How it was run: as §2
# [5] = tested on: amastigotes of L. braziliensis; test: Ex vivo antiamastigote activity of L. braziliensis; assay type: cell-based, L. braziliensis (MHOM/BZ/82/M2903); settings: for S.I.Leishmania (selectivity index): CC50 (peritoneal macrophage) / IC50 (amastigotes of L. braziliensis); for IC50: Leishmania braziliensis, 48 h, read-out: amastigote, IC50 L. braziliensis
# How it was run: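 L. braziliensis MHOM/BZ/82/M2903 amastigotes were taken from footpad lesions of infected BALB/c mice. Macrophages were removed by brief centrifugation (3000 rpm, 2–3 min). Amastigotes were kept at 37 °C, pH 5.5, in supplemented M199 with 10% FCS. At 2 × 10^6/mL they were exposed to 1.0–50.0 μM test compound (controls 1% DMSO). At 48 h parasites were counted in a Neubauer chamber against untreated controls. S.I. = peritoneal macrophage CC50 / amastigote IC50.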
# [6] = Solubility, qualitative remarks; assay type: physicochemical; settings: qualitative remark
# [7] = Cytotoxicity on primary peritoneal macrophages; assay type: cell-based, mouse; settings: mouse, primary peritoneal macrophages, peritoneal macrophage, CC50, 48 h, MTT
# How it was run: as §2
# [8] = tested on: epimastigotes of T. cruzi; test: Antifolate activity: IC50 on T. cruzi epimastigotes with and without folic acid; assay type: cell-based; settings: presence vs absence of D,L-folic acid
# How it was run: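 T. cruzi epimastigotes were treated with test compound with or without D,L-folic acid, following the epimastigote turbidimetric viability protocol (120 h, 25 °C, A595). IC50 was determined in each condition and compared.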
# [9] = tested on: promastigotes of L. infantum; test: Effect of metal cations on IC50 on L. infantum promastigotes; assay type: cell-based; settings: Leishmania parasites, metal cation at 1 μM
# How it was run: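 L. infantum promastigotes were treated with test compound alone or with a metal cation (Fe3+, Cu2+ or Zn2+) at 1 μM, following the promastigote MTT viability protocol. IC50 was determined with and without the cation and compared.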
# [10] = Cytotoxicity on J774.1A macrophages; assay type: cell-based; settings: mouse, J774.1A macrophages, J774.1A macrophage, CC50, 48 h, MTT
# How it was run: as §2
# [11] = tested on: Salmonella typhimurium TA 98 strain; test: Mutagenicity Ames test; assay type: cell-based; settings: dose 20.0 μg/plate
# [12] = tested on: promastigotes of L. infantum; assay type: cell-based; settings: presence vs absence of D,L-folic acid
# How it was run: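 L. infantum promastigotes were treated with test compound with or without D,L-folic acid, following the promastigote MTT viability protocol (72 h, 25 °C, formazan read at 570 nm). IC50 was determined in each condition and compared.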
Structure (SMILES),IC50 ([2]; Leishmania braziliensis) [µM],"S.I.T.cruzi (selectivity index), column epimastigote, IC50 (μM) T. cruzi (S.I.T.cruzi) [3]",IC50 [3] [µM],IC50 [4] [µM],S.I.Leishmania (selectivity index) [5],IC50 [5] [µM],CC50 at 48 h [7] [µM],also measured
"O=c1[nH]c(-c2ccc(Cl)cc2)nc2ccccc12 [2-(4-chlorophenyl)quinazolin-4(3H)-one, reference compound]",–,–,–,–,–,–,–,nitrite ion production (Griess test) (T. cruzi epimastigotes): No production was detected; nitrite ion production (Griess test) [1]: No production was detected
"NNc1nc(-c2ccccc2)nc2ccccc12 [3a, (Z)-1-(2-phenylquinazolin-4(3H)-ylidene)hydrazine]",4.53 ± 0.23,<3.6,> 25,12.7 ± 0.74,7.4,8.26 ± 0.45,–,CC50 (peritoneal macrophages): 61 ± 2.34 µM; CC50 (J774.1A macrophages): 90.2 ± 4.32 µM
"NNc1nc(-c2ccc(F)cc2)nc2ccccc12 [3b, (Z)-1-(2-(4-fluorophenyl)quinazolin-4(3H)-ylidene)hydrazine]",3.85 ± 0.17,>6.7,17.9 ± 1.21,5.01 ± 0.31,–,7.41 ± 0.39,> 100,solubility in culture [6]: appreciable solubility
"NNc1nc(-c2ccc(Br)cc2)nc2ccccc12 [3d, (Z)-1-(2-(4-bromophenyl)quinazolin-4(3H)-ylidene)hydrazine]",6.2 ± 0.38,5.5,14.3 ± 0.87,2.13 ± 0.12,6.2,12.7 ± 0.78,–,change of IC50 on addition of folic acid (FA) [8]: Increasing IC50 values by about twofold; CC50 (peritoneal macrophages): 78 ± 3.89 µM; CC50 (J774.1A macrophages): 78.6 ± 3.99 µM
"Cc1ccc(-c2nc3ccccc3/c(=N/N)[nH]2)cc1 [3e, (Z)-1-(2-(4-Methylphenyl)quinazolin-4(3H)-ylidene)hydrazine]",10.1 ± 0.48,6.4,18 ± 1.11,1.2 ± 0.08,6.1,14 ± 0.89,84.8 ± 3.67,change of IC50 on addition of folic acid (FA) [8]: Increasing IC50 values by about twofold; change of IC50 in the presence of Cu2+ [9]: increase in IC50 values; CC50 at 48 h [10]: 115 ± 5.43 µM
"NNc1nc(-c2cccc(Cl)c2)nc2ccccc12 [3f, (Z)-1-(2-(3-chlorophenyl)quinazolin-4(3H)-ylidene)hydrazine]",5.63 ± 0.36,no active,> 25,4.55 ± 0.29,–,8.43 ± 0.51,> 100,solubility in culture [6]: appreciable solubility; CC50 (J774.1A macrophages): > 120 µM
"N/N=c1\[nH]c(-c2cccc(Br)c2)nc2ccccc12 [3g, (Z)-1-(2-(3-bromophenyl)quinazolin-4(3H)-ylidene)hydrazine]",> 25,–,> 25,21.1 ± 1.21,–,–,–,inhibition at 25 µM ([2]; Leishmania braziliensis): 27.3%
"COc1cccc(-c2nc3ccccc3/c(=N/N)[nH]2)c1 [3h, (Z)-1-(2-(3-Methoxyphenyl)quinazolin-4(3H)-ylidene)hydrazine]",12.2 ± 0.76,–,> 25,> 25,–,–,–,"inhibition at 25 µM [3]: 10.1%; inhibition at 25 µM [4]: 47.2%; promastigote, IC50 L. infantum [4]: inactive"
"COc1ccccc1-c1nc2ccccc2/c(=N/N)[nH]1 [3i, (Z)-1-(2-(2-Methoxyphenyl)quinazolin-4(3H)-ylidene)hydrazine]",> 25,–,> 25,> 25,–,–,–,"inhibition at 25 µM ([2]; Leishmania braziliensis): 49.2%; promastigote, IC50 L. braziliensis ([2]; promastigotes): did not show activity; solubility [6]: poor solubilities; inhibition at 25 µM [3]: 11.9%; inhibition at 25 µM [4]: 28.3%; promastigote, IC50 L. infantum [4]: did not show activity"
N/N=c1\[nH]c(-c2ccco2)nc2ccccc12 [3k],> 25,–,> 25,14 ± 0.91,–,–,–,inhibition at 25 µM ([2]; Leishmania braziliensis): 46.6%; inhibition at 25 µM [3]: 8.56%
"Nc1ccc([N+](=O)[O-])cc1N [NPD, 4-nitro-o-phenylenediamine, reference compound]",–,–,–,–,–,–,–,revertants number [11]: 394.0 ± 10
"CNC[C@H](O)[C@@H](O)[C@H](O)[C@H](O)CO.[O]=[Sb](=[O])[OH] [glucantime, reference compound]",–,–,–,–,11.3,–,–,IC50 ([2]; promastigotes): 32 ± 1.78 µM; CC50 (peritoneal macrophages): 138 ± 10.1 µM
"CCCCCCCCCCCCCCCCOP(=O)([O-])OCC[N+](C)(C)C [miltefosine, reference compound]",8.78 ± 0.41,–,–,10.6 ± 0.46,3.2,21.2 ± 1.13,67.8 ± 3.11,change of IC50 on addition of folic acid (FA) [12]: not affected; CC50 at 48 h [10]: 72.3 ± 3.45 µM
